The values that follow come from ChEMBL document CHEMBL2412975 (Bioorg Med Chem, 2013).

Data set [1] can be described thus: Apparent clearance in human liver microsomes. The data set is classed as ADME, Microsome. The note with it: read-out: CLH(app).
Data set [2] can be described thus: Cmax in rat at 5 mg/kg, po. Also noted: dose 5 mg/kg, route oral. The data set is classed as ADME, organism-based. The note with it: in vivo. In outline:
(§1)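 Rat PK. Oral dose 5 mg/kg given in 0.5% methylcellulose. Cmax and AUC are reported as free drug concentrations. Bioavailability is taken relative to a 1 mg/kg intravenous dose.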

Data set [3] in a line: Half life in rat. The data set is classed as ADME, organism-based. The note with it: in vivo. In a few lines:
as §1

Data set [4] relates to Rattus norvegicus. Description: Oral bioavailability in rat at 5 mg/kg. The note with it: in vivo. The data set is classed as ADME, organism-based. In a few lines: as §1
Data set [5] in a line: Volume of distribution at steady state in rat at 1 mg/kg, iv. The note with it: in vivo, read-out: Vdss. More on the design: dose 1 mg/kg, route intravenous. The data set is classed as ADME, organism-based. In outline:
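Rat, single intravenous dose of 1 mg/kg. Steady-state volume of distribution comes from the plasma profile.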

The subject of data set [6] is Rattus norvegicus. The experiment in a line: AUC in rat at 5 mg/kg, po. The note with it: in vivo. The data set is classed as ADME, organism-based, Plasma. Also noted: dose 5 mg/kg, route oral. In a few lines: as §1
Data set [7] is described as follows: Lipophilicity, log D of the compound. The data set is classed as physicochemical. The note with it: octanol/water.
The nature of data set [8]: Metabolic stability in human liver microsomes assessed as compound remaining after 1 hr. The data set is classed as ADME, Microsome. The note with it: read-out: Stability. In outline: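 Human liver microsomes incubated with compound for 1 h. Read-out is percent of parent remaining.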
For orientation: Microsomes from liver hold many membrane-bound enzymes, among them those of drug oxidation.

As to `Nc1ncnc2c1C(=O)N(c1ccc([C@H]3CC[C@H](CC(=O)N4CCCC4)CC3)cc1)CCO2`, the CLint scaled in data set [1] turned out to be 15 mL/min/kg.

With `COC1CCN(C(=O)C[C@H]2CC[C@H](c3ccc(N4CCOc5ncnc(N)c5C4=O)cc3)CC2)CC1`, the CLint scaled in data set [1] worked out at 107 mL/min/kg. On to `CN1CCN(C(=O)C[C@H]2CC[C@H](c3ccc(N4CCOc5ncnc(N)c5C4=O)cc3)CC2)CC1=O`, for which, in data set [1], the CLint scaled turned out to be 9 mL/min/kg. For the compound `Nc1ncnc2c1C(=O)N(c1ccc([C@H]3CC[C@H](CC(=O)N4CCOCC4)CC3)cc1)CCO2`, in data set [2], the maximum concentration (Cmax) (as a rule, the highest concentration seen after dosing) was determined as 425 ng/mL. Also, the half-life (usually the time in which the quantity being followed falls by half) in data set [3] is 2 h. In data set [4], this compound had an F of 77%. Also, in data set [5], the Vd amounted to 1.2 L/kg. Moreover, in data set [6], the AUC (as a rule, the area under the concentration-time curve, a measure of exposure) was found to be 838 ng·h/mL. In addition, the CLint scaled in data set [1] is below 8 mL/min/kg. In the case of `Nc1ncnc2c1C(=O)N(c1ccc([C@H]3CC[C@H](CC(=O)NC4CCCC4)CC3)cc1)CCO2`, in data set [1], the CLint scaled came to 39 mL/min/kg. `CC(C)(N)C[C@H]1CC[C@H](c2ccc(N3CCOc4ncnc(N)c4C3=O)cc2)CC1`: in data set [1], the CLint scaled turned out to be 12 mL/min/kg. On the same count and under the same terms, to `CCNC(=O)C[C@H]1CC[C@H](c2ccc(N3CCOc4ncnc(N)c4C3=O)cc2)CC1` belongs below 8 mL/min/kg; to `Cc1nnc(C[C@H]2CC[C@H](c3ccc(N4CCOc5ncnc(N)c5C4=O)cc3)CC2)o1`, below 8 mL/min/kg.

As to `Cc1nc(N)c2c(n1)OCCN(c1ccc([C@H]3CC[C@H](CC(=O)O)CC3)cc1)C2=O`, the CLint scaled in data set [1] was below 8 mL/min/kg. Still for that read-out and setting: to `CN(CC(=O)O)C(=O)C[C@H]1CC[C@H](c2ccc(N3CCOc4ncnc(N)c4C3=O)cc2)CC1` belongs below 8 mL/min/kg. Consider `Nc1ncnc2c1C(=O)N(c1ccc([C@H]3CC[C@H](CCC(=O)O)CC3)cc1)CCO2`, for which the CLint scaled in data set [1] was below 8 mL/min/kg.

Consider `CC(C)C(=O)N1CCC(c2ccc(N3CCOc4ncnc(N)c4C3=O)cc2)CC1`, for which the CLint scaled in data set [1] amounted to 11 mL/min/kg.

As to `Nc1ncnc2c1C(=O)N(c1ccc(C3CCN(C(=O)c4ccno4)CC3)cc1)CCO2`, in data set [1], the CLint scaled was found to be 13 mL/min/kg.

For `Nc1ncnc2c1C(=O)N(c1ccc([C@H]3CC[C@H](CC(=O)N4CC(O)C4)CC3)cc1)CCO2`, in data set [1], the CLint scaled is below 8 mL/min/kg. `N#CC[C@H]1CC[C@H](c2ccc(N3CCOc4ncnc(N)c4C3=O)cc2)CC1` displayed a Cmax in data set [2] of 174 ng/mL. Besides, in data set [3], the half-life was 3.1 h. Also, in data set [4], the F is reported as 85%. For the same compound, in data set [5], the Vd was found to be 2 L/kg. Moreover, the AUC in data set [6] was 801 ng·h/mL. Further, in data set [1], the CLint scaled is below 8 mL/min/kg. Regarding `Nc1ncnc2c1C(=O)N(c1ccc(C3CCN(C(=O)c4ccccc4)CC3)cc1)CCO2`, the CLint scaled in data set [1] was below 8 mL/min/kg. In the case of `Cc1noc(CC[C@H]2CC[C@H](c3ccc(N4CCOc5ncnc(N)c5C4=O)cc3)CC2)n1`, the CLint scaled in data set [1] turned out to be 82 mL/min/kg. Same read-out and setting: to `Nc1ncnc2c1C(=O)N(c1ccc([C@H]3CC[C@H](Cc4nnn[nH]4)CC3)cc1)CCO2` belongs below 8 mL/min/kg; to `CC(C)[C@H](CO)NC(=O)C[C@H]1CC[C@H](c2ccc(N3CCOc4ncnc(N)c4C3=O)cc2)CC1`, below 8 mL/min/kg; to `Cc1nnc(C[C@H]2CC[C@H](c3ccc(N4CCOc5ncnc(N)c5C4=O)cc3)CC2)[nH]1`, below 8 mL/min/kg. Turning to `Nc1ncnc2c1C(=O)N(c1ccc(C3CCN(C(=O)[C@H]4CC[C@@H](O)CC4)CC3)cc1)CCO2`, the CLint scaled in data set [1] is below 8 mL/min/kg. On to `Nc1ncnc2c1C(=O)N(c1ccc(C3CCN(C(=O)C4CCCCC4)CC3)cc1)CCO2`, for which, in data set [1], the CLint scaled came to 41 mL/min/kg.

Consider `Cc1nnc(C[C@H]2CC[C@H](c3ccc(N4CCOc5ncnc(N)c5C4=O)cc3)CC2)n1C`, for which the CLint scaled in data set [1] is below 8 mL/min/kg. In turn, `CC(C)(O)C[C@H]1CC[C@H](c2ccc(N3CCOc4ncnc(N)c4C3=O)cc2)CC1` gave a Cmax in data set [2] of 171 ng/mL. Also, in data set [3], the half-life is 2.6 h. This compound showed a F in data set [4] of 100%. Also, the Vd in data set [5] stood at 1.3 L/kg. The compound also registered an AUC in data set [6] of 1260 ng·h/mL. The CLint scaled in data set [1] was below 8 mL/min/kg. Consider `Nc1ncnc2c1C(=O)N(c1ccc(C3CCN(C(=O)C4CCOCC4)CC3)cc1)CCO2`, for which, in data set [1], the CLint scaled is below 8 mL/min/kg.

Regarding `Nc1ncnc2c1C(=O)N(c1ccc(C3CCN(C(=O)c4cnon4)CC3)cc1)CCO2`, the CLint scaled in data set [1] was below 8 mL/min/kg. Regarding `Cc1nnc(C[C@H]2CC[C@H](c3ccc(N4CCOc5ncnc(N)c5C4=O)cc3)CC2)s1`, the CLint scaled in data set [1] was below 8 mL/min/kg. The same measure, in the same setting: to `Nc1ncnc2c1C(=O)N(c1ccc(C3CCN(C(=O)c4ccon4)CC3)cc1)CCO2` belongs 12 mL/min/kg. `Cc1noc(C[C@H]2CC[C@H](c3ccc(N4CCOc5ncnc(N)c5C4=O)cc3)CC2)n1` showed a Cmax in data set [2] of 118 ng/mL. Also, the pH-dependent lipophilicity (logD) (commonly the decadic logarithm of the distribution of all forms, ionised or not, between an organic phase and buffer at a given pH) in data set [7] is 2.3. The compound also showed a half-life in data set [3] of 2.7 h. In data set [4], this compound gave an F of 53%. Moreover, the Vd in data set [5] came out at 1.2 L/kg. In addition, the AUC in data set [6] is 727 ng·h/mL. Further, the CLint scaled in data set [1] was below 8 mL/min/kg. As for `Nc1ccnc2c1C(=O)N(c1ccc([C@H]3CC[C@H](CC(=O)O)CC3)cc1)CCO2`, the CLint scaled in data set [1] was found to be 8.4 mL/min/kg. Take `CC(=O)N1CCC(c2ccc(N3CCOc4ncnc(N)c4C3=O)cc2)CC1`: the CLint scaled in data set [1] was below 8 mL/min/kg. In the case of `Nc1ncnc2c1C(=O)N(c1ccc([C@H]3CC[C@H](CC(=O)O)CC3)cc1)CCO2` [PF-04620110], the Cmax in data set [2] stood at 225 ng/mL. Besides, the remaining at 1 h in data set [8] was 93%. Besides, in data set [3], the half-life was 7.3 h. Also, in data set [5], the Vd was found to be 1.8 L/kg. Further, the AUC in data set [6] is 565 ng·h/mL. Besides, the CLint scaled in data set [1] was below 8 mL/min/kg. In the case of `Nc1ncnc2c1CN(c1ccc([C@H]3CC[C@H](CCO)CC3)cc1)CCO2`, the CLint scaled in data set [1] was 11 mL/min/kg. In turn, `NC(=O)C[C@H]1CC[C@H](c2ccc(N3CCOc4ncnc(N)c4C3=O)cc2)CC1` returned a Cmax in data set [2] of 273 ng/mL. The compound also had a half-life in data set [3] of 4.3 h. In data set [4], this compound registered an F of 88%. Further, in data set [5], the Vd turned out to be 1.6 L/kg. Also, the AUC in data set [6] is 810 ng·h/mL. Also, in data set [1], the CLint scaled is below 8 mL/min/kg. For the compound `Nc1ncnc2c1C(=O)N(c1ccc([C@H]3CC[C@H](CC(=O)N4CC[C@@H](O)C4)CC3)cc1)CCO2`, the CLint scaled in data set [1] was below 8 mL/min/kg.
